From ChEMBL document CHEMBL3877298, “Discovery of benzimidazole derivatives as modulators of mitochondrial function: A potential treatment for Alzheimer's disease” (Eur J Med Chem, 2017) come the findings set out here.

One series addresses T1, CYP1A2 (Homo sapiens, UniProt P05177).
T1 sequence (P05177 whole entry): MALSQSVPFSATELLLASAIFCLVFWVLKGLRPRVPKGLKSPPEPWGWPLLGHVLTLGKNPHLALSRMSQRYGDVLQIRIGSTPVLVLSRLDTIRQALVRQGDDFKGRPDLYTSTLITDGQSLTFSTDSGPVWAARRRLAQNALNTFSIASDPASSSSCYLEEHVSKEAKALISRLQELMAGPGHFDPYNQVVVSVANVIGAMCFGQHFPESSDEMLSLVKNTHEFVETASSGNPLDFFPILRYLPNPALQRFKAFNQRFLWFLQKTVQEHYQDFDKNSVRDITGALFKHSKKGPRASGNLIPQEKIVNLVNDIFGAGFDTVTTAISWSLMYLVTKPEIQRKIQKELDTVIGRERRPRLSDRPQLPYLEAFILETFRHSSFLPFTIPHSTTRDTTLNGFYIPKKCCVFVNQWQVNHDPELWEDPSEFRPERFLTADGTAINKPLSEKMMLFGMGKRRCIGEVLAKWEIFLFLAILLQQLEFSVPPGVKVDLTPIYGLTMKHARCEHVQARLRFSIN
The experiment in a line: Inhibition of recombinant human CYP1A2 expressed in baculosomes coexpressing rabbit NADPH-P450 reudctase assessed as residual activity at 10 uM preincubated for 5 mins followed by substrate and NADP+ addition measured after 20 mins by fluorescence assay relative to control. The format is ADME. The conditions noted are these: read-out: Activity. The gist of the method:
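Vivid CYP450 kit: recombinant human CYP isozyme in Baculosomes with rabbit NADPH-P450 reductase, plus regeneration system (3.3 mM glucose-6-phosphate, 0.3 U/mL G6PDH in 100 mM potassium phosphate, pH 8.0). Mixture preincubated with sample for 5 min at 37 °C. Vivid substrate and 0.1 mM NADP+ were then added, and remaining activity read by fluorescence after 20 min.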

The nature of series [1]: Auc (0 to infinity) in Sprague-Dawley rat at 10 mg/kg, iv by LC-MS/MS analysis. In kind it is ADME, organism-based. The arrangement: dose 10 mg/kg, time infinity, route intravenous. The conditions noted are these: in vivo. The gist of the method:
(§1)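 Male SD rats, 8 weeks old, given 10 mg/kg intravenously (n = 4). Plasma mixed with carbamazepine internal standard in acetonitrile, vortexed, centrifuged at 10,000×g, and the supernatant analysed by LC-MS/MS. Parameters reported as mean ± SD.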

A short description of series [2]: Total clearance in Sprague-Dawley rat at 10 mg/kg, iv by LC-MS/MS analysis. In kind it is ADME, organism-based. The conditions noted are these: in vivo. The method, boiled down: as §1
Another series deals with Mus musculus. The experiment in a line: Reversal of coginitive deficit in double APP/PS1 transgenic Alzheimer's disease mouse model assessed as increase in freezing response at 30 mg/kg, po daily for 1 month by contextual fear conditioning test. The format is functional.
Series [3] in a line: Volume of distribution at steady state in Sprague-Dawley rat at 10 mg/kg, iv by LC-MS/MS analysis. The conditions noted are these: in vivo, read-out: Vdss. In kind it is ADME, organism-based. The gist of the method: as §1
Series [4] can be described thus: Drug excretion in Sprague-Dawley rat at 10 mg/kg, po by LC-MS/MS analysis. The format is ADME, organism-based. The conditions noted are these: in vivo, read-out: Drug excretion.
Series [5] addresses Translocator protein (Mus musculus) (UniProt P50637). The series can be described thus: Inhibition of TSPO in mouse HT22 cells assessed as protection against amyloid beta (1 to 42)-induced mitochondrial membrane potential loss by measuring recovery of ATP production at 5 uM preincubated for 10 mins followed by amyloid beta (1 to 42) addition measured after 7 hrs by luciferase reporter gene assay relative to control. The arrangement: scale not given: the % may be the effect or the level left. The conditions noted are these: HT-22. In kind it is cell-based. The gist of the method: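 HT22 cells at 7000 per well were given compound (5 µM) for 10 min at 37 °C, then Aβ1-42 (5 µM) or DMSO vehicle, and incubated 7 h. Cells were washed, lysed in 1% Triton X-100, and protein-equalised by BCA. ATP was measured by luciferin/luciferase luminescence and normalised to vehicle.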
For orientation: Reporter assays use an easily measured gene product as a stand-in for the process of interest.

The target is the same in series [6]. The experiment in a line: Inhibition of TSPO in mouse HT22 cells assessed as protection against amyloid beta (1 to 42)-induced mitochondrial membrane potential loss by measuring recovery of mitochondrial membrane potential at 5 uM preincubated for 10 mins followed by amyloid beta (1 to 42) addition measured every 1 hr for 3 hrs by JC1 staining based fluorescence assay relative to control. In kind it is cell-based. The arrangement: scale not given: the % may be the effect or the level left. The conditions noted are these: HT-22. The method, boiled down:
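HT22 cells at 30,000 per well were loaded with 7.5 µM JC-1 in phenol red-free Opti-MEM for 1 h 15 min at 37 °C, then washed. Cells were treated with compound (5 µM) and Aβ1-42 (5 µM); vehicle wells received DMSO. Green (485/535) and red (560/595) fluorescence were read hourly for 3 h. Recovery was normalised between Aβ-damaged (0%) and normal (100%) ratio.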

Sequence of Translocator protein (Mus musculus) (P50637 whole entry, looked up): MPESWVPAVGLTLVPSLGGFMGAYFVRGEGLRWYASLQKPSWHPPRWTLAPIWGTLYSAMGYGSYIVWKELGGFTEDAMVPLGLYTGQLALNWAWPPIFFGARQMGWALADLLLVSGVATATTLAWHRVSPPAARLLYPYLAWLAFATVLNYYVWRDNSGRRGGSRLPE

`Cc1ccc(C(C)C)cc1NC(=O)Cn1c(Cc2c(Cl)cccc2Cl)nc2ccccc21`: the activity at 20 min, 10 µM at CYP1A2 came to 108%. The compound further gave an area under the curve AUC(0-inf) in series [1] of 1850 ng·h/mL. The compound also returned a clearance in series [2] of 54.5 mL/min/kg. Further, the Activity in the series on Mus musculus was determined as 12%; in series [5] it was 95%; in series [6], 74%. For the same compound, the Vd in series [3] stood at 6.21 L/kg. Also, the dose excreted in series [4] was found to be 0.01%.

The term AUC(0-inf) denotes the area under the concentration-time curve extrapolated to infinity. Usually clearance stands for the rate of elimination divided by the concentration.
